Bioassay records as filed in PubChem.
SR-BI DiI-HDL act: activators of SR-BI mediated DiI-HDL uptake, primary screen, ldlA[mSR-BI] CHO cells, DiI fluorescence. activation, % at 12.5 µM. 3 h; 100 = double the neutral-control signal. actives 0.096% (n = 320,000). AID 504775, 2011;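 active means mean replicate activation of at least 60% and every replicate at or above 60%; inconclusive means mean or all-replicate condition met, but not both; inactive means mean below 60% and not all replicates reaching 60%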;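 further: 0% = median plate neutral-control signal and 100% = twice that signal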
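Material: SR-BI-overexpressing, LDLR-lacking CHO cells; schedule: compound exposure 3 h, 37 °C; reagent: DiI-labelled HDL at 10 µg/mL final; technique: bottom-read fluorescence, 550/595 nm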
CAL PDZ FP-1: untagged CAL PDZ binding inhibitors, primary screen, biochemical, fluorescence polarization, HTS. purified CAL PDZ, TMR-peptide fluorescence polarization, 1 h. AID 602252, 2012. inhibition, % at 24.9 µM. Golgi-associated PDZ and coiled-coil motif-containing protein (Homo sapiens), Q9HD26. actives 0.92% (n = 300,000);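 active means mean inhibition of at least 30% with at least half of replicates also reaching 30%; inconclusive means no clear call, values can overlap the other calls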;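 further: 0% = DMSO neutral control and 100% = excess unlabeled competitor peptide PRC23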
CAL PDZ FP-2: CAL PDZ peptide-binding inhibitors, primary screen, biochemical, fluorescence polarization, Cer-tagged CAL PDZ, HTS | actives 0.02% (n = 330,000) | Golgi-associated PDZ and coiled-coil motif-containing protein (Homo sapiens), Q9HD26 | inhibition, % at 20 µM | purified CAL PDZ, TMR-peptide fluorescence polarization, 1 h;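 active means highest replicate inhibition of at least 40%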;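 further: plate controls were DMSO neutral control wells for no effect and unlabeled competitor peptide control wells for full effect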
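Material: tagged CAL PDZ protein CerCALP, purified; buffer or medium: sodium phosphate/NaCl buffer pH 7.4 with TCEP, IgG, Thesit; also added: fluorescent TMR peptide probe; schedule: 1 h incubation at room temperature before polarization reading; technique: fluorescence polarization from S- and P-plane intensities, G-factor corrected; control set: unlabelled peptide and DMSO controls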
dFosB act-1: activators of delta FosB homodimer, primary screen, biochemical, fluorescence polarization, TAMRA-CDK5 oligo, single point | actives 0.99% (n = 340,000) | activation, % at 25 µM | Protein FosB (Mus musculus), P13346 | purified delta FosB; percent of positive-control signal above neutral wells;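 active means mean activation above about 17%, with every replicate also reaching it, limit read from the data, passing the limit was not always enough; inconclusive means only one of the two conditions met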
SR-BI DiI inh: inhibitors of SR-BI mediated HDL lipid uptake, primary screen, ldlA[mSR-BI] cells, fluorescence, single point. actives 0.96% (n = 320,000). ldlA[mSR-BI] CHO cells, DiI-HDL uptake fluorescence, 3 h. inhibition, % at 12.5 µM;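 active means mean replicate inhibition of at least 70% and a set share of replicates each scoring 70 or more; inconclusive means meets just one of the two criteria; inactive means fails both criteria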;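 further: 0% = median of neutral control wells and 100% = median of positive control wells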
Target sequence (Q61009 whole entry, looked up): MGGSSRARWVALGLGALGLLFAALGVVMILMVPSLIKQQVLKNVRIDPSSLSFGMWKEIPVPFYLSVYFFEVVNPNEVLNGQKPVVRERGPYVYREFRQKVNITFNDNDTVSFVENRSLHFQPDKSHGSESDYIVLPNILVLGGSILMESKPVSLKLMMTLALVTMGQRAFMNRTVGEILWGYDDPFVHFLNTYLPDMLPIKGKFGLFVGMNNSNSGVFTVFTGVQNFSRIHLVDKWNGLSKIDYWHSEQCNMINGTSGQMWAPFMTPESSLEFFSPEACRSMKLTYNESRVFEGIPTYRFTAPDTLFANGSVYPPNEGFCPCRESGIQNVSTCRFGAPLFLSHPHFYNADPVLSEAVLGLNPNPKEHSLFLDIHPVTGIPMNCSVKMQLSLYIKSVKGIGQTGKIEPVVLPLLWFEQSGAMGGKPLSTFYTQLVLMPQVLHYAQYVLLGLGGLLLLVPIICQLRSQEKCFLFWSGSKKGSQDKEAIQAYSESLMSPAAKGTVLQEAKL
dFosB act-2: activators of mouse delta FosB DNA binding, confirmation, biochemical, fluorescence polarization, TAMRA-CDK5 oligo, cherry-picked samples. activation, % at 24.9 µM. shares compounds with dFosB act-1. purified delta FosB; normalised: neutral wells 0, positive control 100. 2,400 tested, under 10 active;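 active means highest replicate activation at or above 34% and every replicate reaching that threshold; inconclusive means meets only one of the two criteria; inactive means meets neither criterion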;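 further: higher polarization means more probe DNA bound by delta FosB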
Starred values were filed as active, the others as inactive; ? = inconclusive; · = no result shown. Rows were chosen to be rich in hits. Some 2.8% of all compounds tested hit in one or more screens of this group.

SMILES | SR-BI DiI-HDL act | CAL PDZ FP-1 | CAL PDZ FP-2 | dFosB act-1 | SR-BI DiI inh | dFosB act-2
O=C(N/N=C/c1ccncc1)c1ccc(NC(=O)c2cccc(Cl)c2)cc1 | -45.4 | -0.1 | -2.1 | 39.3* | 45.4 | 3.1
CC(=O)Nc1ccccc1-c1nc2ccccc2nc1OCC(=O)c1ccc2ccccc2c1 | -40.3 | -0.6 | -2.1 | 30.4* | 40.3 | -3.9
Cc1ccc(-c2cc(C(=O)Nc3ccc(S(=O)(=O)N4CC(C)OC(C)C4)cc3)[nH]n2)c(O)c1 (stereo not drawn) | · | -2.1 | -3.9 | 42.1* | · | 6.9
Cc1ccsc1CNS(=O)(=O)c1ccc(F)cc1 | 11.7 | 0.4 | -2.6 | -6.9 | -11.7 | ·
Fc1ccc(/C=N/N2CCN(Cc3ccccc3)CC2)cc1 | -12.7 | · | -0.5 | 1.2 | 12.7 | ·
CC/C(=C(\c1ccc(O)cc1)c1ccc(OCCN(C)C)cc1)c1ccccc1 | 7.6 | -2.1 | 0.0 | -5.5 | 4.4 | ·
CCOc1ccc(CCNC(=O)c2[nH]c(C)c(C(C)=O)c2CC)cc1OCC | -9.7 | -3.3 | -2.2 | 1.7 | 9.7 | ·
O=C(NNC(=O)c1ccc(NC(=O)c2ccccc2)cc1)Nc1ccccc1 | -3.6 | · | 0.8 | 25.1* | 3.6 | -1.0
CC(C)C[C@@H](CN1CCCC1CN1C(=S)NC[C@@H]1Cc1ccc(O)cc1)N1C[C@H](Cc2ccc(O)cc2)N(CC2CCCCCC2)C1=S (stereo partly drawn) | ? | -1.0 | -1.4 | 21.2* | -61.0 | 2.5
O=C(Cc1cccc(NC(=O)C2CCN(C(=O)C3CCCC3)CC2)c1)Nc1cccc(C(=O)N2CCOCC2)c1 | -23.6 | -5.9 | 1.0 | -4.9 | 23.6 | ·
COc1ccc(OC)c(NC(=O)Cn2cc(C#N)c3cc(Br)ccc32)c1 | -29.6 | · | -0.2 | 25.6* | 29.6 | 3.4
NC(=O)c1nsc(C(=O)N(c2ccccc2)C(C(=O)NCc2ccc(F)cc2)c2ccc(O)cc2)c1N (stereo not drawn) | · | 1.3 | -0.7 | 44.1* | · | 2.5
CC(C)(C)OC(=O)C[C@@H]1C/C=C\C[C@H](CC(=O)N(CCO)Cc2ccccc2)C(=O)N[C@H](Cc2ccccc2)COC1=O | -8.9 | -1.6 | 0.4 | -0.9 | 8.9 | ·
CC(=O)c1sc(NC(=O)CCS(=O)(=O)c2ccc(Cl)cc2)nc1C | 12.4 | 0.4 | -0.9 | 20.7* | -12.4 | 0.3
O=c1[nH]c(/C=C/c2ccc([N+](=O)[O-])cc2)c([N+](=O)[O-])c(=O)[nH]1 | -6.2 | -2.0 | -1.0 | -0.8 | 6.2 | ·
Cc1ccccc1NC(=O)CCc1c(C)nn(-c2ccc(N3CCOCC3)nn2)c1C | -62.1 | 0.5 | -0.5 | -8.2 | 62.1 | ·
O=C(Nc1ccc2nc3ccccc3nc2c1)c1ccc(Br)cc1 | · | -7.4 | 1.2 | 31.9* | · | -2.4
CCN1C(=O)[C@H]2[C@H]3CN=C(SCC(=O)c4ccccc4)N3[C@@](CC)(C(=O)OC)[C@H]2C1=O | 37.6 | -3.0 | 0.8 | -3.2 | -37.6 | ·
Cc1ccc(C(=O)CCC(=O)NNC(=O)c2ccccc2O)cc1 | -2.1 | -2.7 | -0.6 | 23.1* | 2.1 | -1.4
O=C(Nc1ccc(Cl)cc1)c1cccc(NC2=NC3CS(=O)(=O)CC3S2)c1 (stereo not drawn) | 7.0 | · | -1.4 | -0.1 | -7.0 | ·
Cc1c(OCC(=O)NCC(O)c2ccccc2)ccc2c(-c3ccccc3)cc(=O)oc12 (stereo not drawn) | -51.0 | -4.2 | -0.7 | -1.2 | 51.0 | ·
CCCCCCCCC(NC(=O)c1ccc(C#N)cc1)C(=O)NCCC (stereo not drawn) | -2.0 | -4.3 | -0.1 | 1.8 | 2.0 | ·
